Reference: ChEMBL document CHEMBL1138062 (J Med Chem, 2006)
The source made the active and inactive calls. The calls are words filed in the database; no cut-off is given here.

Tests used:
[1] = target: GABA-A receptor; anion channel; experiment: Displacement of [3H]muscimol from GABAA receptor in rat brain synaptic membranes; format: cell membranes, Membrane
Procedure, shortened: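 Rat brain membrane preparations used for receptor binding. IC50 and Ki treated as log-normally distributed; mean and SEM calculated on the log scale, with the range given as the antilog of log mean ± SEM.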

[2] = target: Sodium- and chloride-dependent GABA transporter 1 (Mus musculus) (UniProt P31648); experiment: Inhibition of [3H]GABA uptake at mouse GABA transporter1 expressed in HEK293 cells at 1 mM; format: cell-based
[3] = target: T1, GABA transporter 4 (Mus musculus) (UniProt P31650); experiment: Inhibition of [3H]GABA uptake at mouse GABA transporter4 expressed in HEK293 cells at 1 mM; format: cell-based
T1 sequence (whole entry): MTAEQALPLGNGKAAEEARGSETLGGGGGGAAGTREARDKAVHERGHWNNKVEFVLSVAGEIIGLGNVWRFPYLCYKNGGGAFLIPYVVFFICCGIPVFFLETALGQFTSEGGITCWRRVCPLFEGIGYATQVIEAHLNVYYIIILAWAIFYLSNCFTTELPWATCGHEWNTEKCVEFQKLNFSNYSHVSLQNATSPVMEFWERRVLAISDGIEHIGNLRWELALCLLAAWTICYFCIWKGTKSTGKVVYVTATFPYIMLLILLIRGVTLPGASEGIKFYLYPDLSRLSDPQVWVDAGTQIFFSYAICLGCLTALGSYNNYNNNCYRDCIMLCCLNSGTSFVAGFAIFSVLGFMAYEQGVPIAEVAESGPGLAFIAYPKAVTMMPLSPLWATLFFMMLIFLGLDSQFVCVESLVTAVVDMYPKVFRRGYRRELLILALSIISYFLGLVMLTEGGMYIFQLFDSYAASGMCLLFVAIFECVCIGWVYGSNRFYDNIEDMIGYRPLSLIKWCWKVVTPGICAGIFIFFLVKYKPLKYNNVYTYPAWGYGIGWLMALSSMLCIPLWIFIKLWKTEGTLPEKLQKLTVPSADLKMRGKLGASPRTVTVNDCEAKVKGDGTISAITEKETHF

[4] = Agonist activity at GABAA receptor in mouse cerebral cortical neurons assessed as induction of peak current at 3 mM relative to GABA by whole cell patch clamp method; format: functional
Procedure, shortened: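 Peak currents evoked by 3 mM test agent compared with a close to maximal GABA response (600 µM). Specificity was checked by pretreating cells with gabazine (100 µM) for 15 s, then co-applying gabazine (100 µM) with agonist (3 mM). Values are mean ± SE, N = 3–7.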

Mus musculus = species on record: Mus musculus; experiment: Inhibition of isoguvacine-induced current in mouse cerebral cortical neurons expressing GABAA receptor by whole cell patch clamp method; format: functional
Procedure, shortened: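 Test agent applied at a range of concentrations against isoguvacine-evoked currents. Currents normalized to the current induced by 20 µM isoguvacine. Mean ± SE from nine neurons. IC50 estimated by linear regression.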

[5] = target: T2, GABA transporter 2 (Mus musculus) (UniProt P31651); experiment: Inhibition of [3H]GABA uptake at mouse GABA transporter2 expressed in HEK293 cells at 1 mM; format: cell-based
T2 sequence (whole entry): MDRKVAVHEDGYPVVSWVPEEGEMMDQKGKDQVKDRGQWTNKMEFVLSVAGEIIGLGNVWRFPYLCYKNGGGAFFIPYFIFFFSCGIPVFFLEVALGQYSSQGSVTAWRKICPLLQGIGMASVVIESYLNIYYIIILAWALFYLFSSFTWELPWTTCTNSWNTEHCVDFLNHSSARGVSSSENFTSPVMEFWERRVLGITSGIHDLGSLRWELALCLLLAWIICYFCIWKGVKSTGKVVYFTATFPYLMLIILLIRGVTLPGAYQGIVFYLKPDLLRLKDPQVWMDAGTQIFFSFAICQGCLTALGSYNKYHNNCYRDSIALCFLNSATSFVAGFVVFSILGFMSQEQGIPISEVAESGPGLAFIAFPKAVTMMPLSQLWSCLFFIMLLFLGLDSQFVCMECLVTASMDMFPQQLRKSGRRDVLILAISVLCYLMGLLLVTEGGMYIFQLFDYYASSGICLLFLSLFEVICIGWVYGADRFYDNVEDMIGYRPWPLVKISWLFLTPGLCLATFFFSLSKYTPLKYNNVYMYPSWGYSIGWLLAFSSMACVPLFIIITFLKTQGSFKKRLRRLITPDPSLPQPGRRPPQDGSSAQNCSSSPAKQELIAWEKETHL

[6] = target: T3, GABA transporter 3 (Mus musculus) (UniProt P31649); experiment: Inhibition of [3H]GABA uptake at mouse GABA transporter3 expressed in HEK293 cells at 1 mM; format: cell-based
T3 sequence (whole entry): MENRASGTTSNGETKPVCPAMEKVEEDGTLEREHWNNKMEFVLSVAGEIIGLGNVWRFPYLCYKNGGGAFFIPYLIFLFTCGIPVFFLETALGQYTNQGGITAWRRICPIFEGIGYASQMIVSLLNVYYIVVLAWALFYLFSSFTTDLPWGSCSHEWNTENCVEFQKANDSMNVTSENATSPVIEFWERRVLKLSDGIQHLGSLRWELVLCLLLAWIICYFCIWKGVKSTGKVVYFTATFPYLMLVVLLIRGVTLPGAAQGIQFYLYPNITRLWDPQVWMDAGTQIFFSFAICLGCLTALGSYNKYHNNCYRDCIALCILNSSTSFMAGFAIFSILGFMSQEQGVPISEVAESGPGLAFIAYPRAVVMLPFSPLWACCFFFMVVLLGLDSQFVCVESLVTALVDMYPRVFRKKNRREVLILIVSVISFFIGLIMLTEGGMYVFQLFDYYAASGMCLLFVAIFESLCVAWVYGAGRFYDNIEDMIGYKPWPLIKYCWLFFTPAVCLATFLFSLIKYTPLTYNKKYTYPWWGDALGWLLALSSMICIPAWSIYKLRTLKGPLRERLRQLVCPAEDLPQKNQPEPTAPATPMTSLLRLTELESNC

GABA-B receptor (rat) = experiment: Inhibition of [3H]GABA binding in GABAB receptor in rat brain synaptic membranes

inhibition [2]	inhibition [3]	inhibition [5]	inhibition [6]	IC50 (GABA-B receptor (rat)) [µM]	IC50 [1] [µM]	SMILES	Ki [1] [µM]	Activity [4] [%]	inhibition (Mus musculus)
inactive	inactive	inactive	inactive	> 100	> 100	NCCCCc1nonc1O	–	0.8	Dose-dependent effect
inactive	inactive	inactive	inactive	25	–	NCCCc1nonc1O	27	14	Dose-dependent effect

SMILES	inhibition [2]	inhibition [3]	inhibition [5]	inhibition [6]	IC50 (GABA-B receptor (rat)) [µM]	IC50 [1] [µM]	Ki [1] [µM]	Activity [4] [%]	inhibition (Mus musculus)
NCCc1nonc1O	inactive	inactive	inactive	inactive	2	–	13	40	Dose-dependent effect
